In ChEMBL document CHEMBL1134579, “Design and biological activity of (S)-4-(5-([1-(3-chlorobenzyl)-2-oxopyrrolidin-3-ylamino]methyl)imidazol-1-ylmethyl)benzonitrile, a 3-aminopyrrolidinone farnesyltransferase inhibitor with excellent cell potency” (J Med Chem, 2001):

Biological target: Protein farnesyltransferase (Rattus norvegicus)
Assay: Concentration required to displace 50% of a potent radiolabeled FTI from farnesyl transferase in cultured H-ras-transformed Rat1 cells

| Compound | IC50 [µM] |
| --- | --- |
| N#Cc1ccc(Cn2cncc2CN[C@H]2CCN(Cc3ccc(Cl)cc3)C2=O)cc1 | 0.053 |
| N#Cc1ccc(Cn2cncc2CN[C@H]2CCN(c3ccccc3)C2=O)cc1 | 0.027 |
| N#Cc1ccc(Cn2cncc2CN[C@H]2CCN(c3ccccc3Cl)C2=O)cc1 | 0.014 |
| N#Cc1ccc(Cn2cncc2CCN[C@H]2CCN(c3ccccc3)C2=O)cc1 | 0.15 |
| CCSc1ncccc1C(=O)N1CC[C@H](NCc2cncn2Cc2ccc(C#N)cc2)C1 | 0.0062 |
| N#Cc1ccc(Cn2cncc2CN(CCCCc2ccccc2)[C@H]2CCN(Cc3ccccc3)C2=O)cc1 | 0.31 |
| N#Cc1ccc(Cn2cncc2CN[C@H]2CCN(C(=O)c3ccc(Cl)cc3)C2)cc1 | 0.07 |
| N#Cc1ccc(Cn2cncc2CN[C@H]2CCN(c3ccncc3)C2=O)cc1 | 0.2 |
| Cc1ncccc1C(=O)N1CC[C@H](NCc2cncn2Cc2ccc(C#N)cc2)C1 | 0.61 |
| N#Cc1ccc(Cn2cncc2CN(CCCN)[C@H]2CCN(Cc3cccc(Cl)c3)C2=O)cc1 | 0.15 |
| N#Cc1ccc(Cn2cncc2CN[C@H]2CCN(C(=O)c3cncc(Br)c3)C2)cc1 | 0.049 |
| N#Cc1ccc(Cn2cncc2CN[C@H]2CCN(Cc3ccccc3Cl)C2=O)cc1 | 0.0027 |
| CCCN(Cc1cncn1Cc1ccc(C#N)cc1)[C@H]1CCN(Cc2ccccc2)C1=O | 0.036 |
| N#Cc1ccc(Cn2cncc2CN[C@H]2CCN(c3ccc(Cl)cc3)C2=O)cc1 | 0.03 |
| N#Cc1ccc(Cn2cncc2CN[C@H]2CCN(c3cccnc3)C2=O)cc1 | 0.24 |
| CC(C)(C)OC(=O)NCCCN(Cc1cncn1Cc1ccc(C#N)cc1)[C@H]1CCN(Cc2cccc(Cl)c2)C1=O | 0.0011 |
| N#Cc1ccc(Cn2cncc2CN[C@H]2CCN(C(=O)c3cccc4ccccc34)C2)cc1 | 0.33 |
| N#Cc1ccc(Cn2cncc2CN[C@H]2CCN(C(=O)c3cccc(Cl)c3)C2)cc1 | 0.067 |
| N#Cc1ccc(Cn2cncc2CN(CCc2ccccc2)[C@H]2CCN(Cc3ccccc3)C2=O)cc1 | 0.46 |
| N#Cc1ccc(Cn2cncc2CN[C@H]2CCN(c3cccc(Cl)c3)C2=O)cc1 | 0.03 |

Biological target: Voltage-gated inwardly rectifying potassium channel KCNH2 (Homo sapiens, UniProt Q12809)
Assay: not given

Sequence of Voltage-gated inwardly rectifying potassium channel KCNH2 (Q12809 whole entry): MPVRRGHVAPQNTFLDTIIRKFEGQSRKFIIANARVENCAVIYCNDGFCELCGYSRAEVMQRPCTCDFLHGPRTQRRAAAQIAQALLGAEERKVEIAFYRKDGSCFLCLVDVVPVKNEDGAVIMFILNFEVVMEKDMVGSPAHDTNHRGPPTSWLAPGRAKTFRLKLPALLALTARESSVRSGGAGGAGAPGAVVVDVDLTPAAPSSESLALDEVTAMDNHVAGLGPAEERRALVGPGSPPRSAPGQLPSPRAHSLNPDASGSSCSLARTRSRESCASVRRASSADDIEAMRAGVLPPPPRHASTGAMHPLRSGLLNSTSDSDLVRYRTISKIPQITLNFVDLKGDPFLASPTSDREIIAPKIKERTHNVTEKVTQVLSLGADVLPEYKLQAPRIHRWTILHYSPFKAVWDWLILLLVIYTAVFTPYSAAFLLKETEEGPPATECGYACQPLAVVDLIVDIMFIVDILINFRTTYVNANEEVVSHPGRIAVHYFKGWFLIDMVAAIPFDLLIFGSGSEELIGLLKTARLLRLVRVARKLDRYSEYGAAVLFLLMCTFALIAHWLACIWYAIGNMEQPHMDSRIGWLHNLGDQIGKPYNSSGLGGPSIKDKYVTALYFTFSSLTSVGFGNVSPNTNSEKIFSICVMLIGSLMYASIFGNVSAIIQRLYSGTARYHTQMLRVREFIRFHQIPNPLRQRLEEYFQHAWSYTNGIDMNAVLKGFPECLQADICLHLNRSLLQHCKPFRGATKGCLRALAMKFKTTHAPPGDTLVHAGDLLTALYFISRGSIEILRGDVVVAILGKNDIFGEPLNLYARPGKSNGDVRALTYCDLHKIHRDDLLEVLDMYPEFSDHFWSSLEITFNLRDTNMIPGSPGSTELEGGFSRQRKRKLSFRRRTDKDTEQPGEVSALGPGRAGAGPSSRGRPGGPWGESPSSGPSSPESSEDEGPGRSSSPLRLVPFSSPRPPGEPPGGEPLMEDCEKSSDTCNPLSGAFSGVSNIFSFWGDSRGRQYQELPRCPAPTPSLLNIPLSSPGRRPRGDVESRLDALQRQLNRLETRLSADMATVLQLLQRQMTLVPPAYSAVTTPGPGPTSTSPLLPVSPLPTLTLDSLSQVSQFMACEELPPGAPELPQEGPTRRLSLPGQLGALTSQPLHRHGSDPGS

| Compound | IC50 [µM] |
| --- | --- |
| N#Cc1ccc(Cn2cncc2CN[C@H]2CCN(Cc3ccccc3)C2=O)cc1 | 7.2 |
| CCSc1ncccc1C(=O)N1CC[C@H](NCc2cncn2Cc2ccc(C#N)cc2)C1 | 14 |
| Cc1ncccc1C(=O)N1CC[C@H](NCc2cncn2Cc2ccc(C#N)cc2)C1 | > 10 |
| N#Cc1ccc(Cn2cncc2CN[C@H]2CCN(C(=O)c3cccnc3N)C2)cc1 | > 50 |
| N#Cc1ccc(Cn2cncc2CN(CCCN)[C@H]2CCN(Cc3cccc(Cl)c3)C2=O)cc1 | 0.48 |
| N#Cc1ccc(Cn2cncc2CN[C@H]2CCN(C(=O)c3cncc(Br)c3)C2)cc1 | 6 |
| CC(C)(C)OC(=O)NCCCN(Cc1cncn1Cc1ccc(C#N)cc1)[C@H]1CCN(Cc2cccc(Cl)c2)C1=O | 0.11 |
| N#Cc1ccc(Cn2cncc2CN[C@H]2CCN(C(=O)c3cccnc3S)C2)cc1 | 11 |
| N#Cc1ccc(Cn2cncc2CN[C@H]2CCN(C(=O)c3cccc(Cl)c3)C2)cc1 | 5.8 |

Biological target: Geranylgeranyl transferase type-1 subunit beta (Homo sapiens, UniProt P53609)
Assay: Inhibitory concentration of geranylgeranyl-protein transferase type I

Sequence of Geranylgeranyl transferase type-1 subunit beta (P53609 whole entry): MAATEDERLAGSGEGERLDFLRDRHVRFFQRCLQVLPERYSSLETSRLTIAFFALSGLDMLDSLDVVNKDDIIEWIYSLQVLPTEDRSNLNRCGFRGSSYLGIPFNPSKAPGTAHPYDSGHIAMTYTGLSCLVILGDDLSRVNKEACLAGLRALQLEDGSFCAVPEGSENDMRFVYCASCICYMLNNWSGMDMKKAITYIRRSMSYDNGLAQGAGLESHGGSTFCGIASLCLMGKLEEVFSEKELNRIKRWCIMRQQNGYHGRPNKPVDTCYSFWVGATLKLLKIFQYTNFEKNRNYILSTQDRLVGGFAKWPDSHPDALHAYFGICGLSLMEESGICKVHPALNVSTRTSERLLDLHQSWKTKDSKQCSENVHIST

| Compound | IC50 [µM] |
| --- | --- |
| N#Cc1ccc(Cn2cncc2CN(CCN2CCOCC2)[C@H]2CCN(Cc3cccc(Cl)c3)C2=O)cc1 | 12 |
| N#Cc1ccc(Cn2cncc2CN[C@H]2CCN(C(=O)c3ccccc3Cl)C2)cc1 | 19 |
| N#Cc1ccc(Cn2cncc2CN[C@H]2CCN(c3cccc4ncccc34)C2=O)cc1 | > 20 |
| N#Cc1ccc(Cn2cncc2CN[C@H]2CCN(Cc3ccc(Cl)cc3)C2=O)cc1 | 15 |
| N#Cc1ccc(Cn2cncc2CN[C@H]2CCN(Cc3ccccc3)C2=O)cc1 | 40 |
| N#Cc1ccc(Cn2cncc2CN[C@H]2CCN(Cc3cccc(Cl)c3)C2=O)cc1 | 3.4 |
| N#Cc1ccc(Cn2cncc2CN[C@H]2CCN(c3ccccc3)C2=O)cc1 | 46 |
| N#Cc1ccc(Cn2cncc2CN(CCCc2ccccc2)[C@H]2CCN(Cc3ccccc3)C2=O)cc1 | 12 |
| N#Cc1ccc(Cn2cncc2CN(CCCN)[C@H]2CCN(Cc3ccccc3)C2=O)cc1 | > 50 |
| N#Cc1ccc(Cn2cncc2CN[C@H]2CCN(c3ccccc3Cl)C2=O)cc1 | 42 |
| N#Cc1ccc(Cn2cncc2CN(Cc2ccccc2)[C@H]2CCN(Cc3ccccc3)C2=O)cc1 | 20 |
| N#Cc1ccc(Cn2cncc2CCN[C@H]2CCN(c3ccccc3)C2=O)cc1 | 14 |
| CCSc1ncccc1C(=O)N1CC[C@H](NCc2cncn2Cc2ccc(C#N)cc2)C1 | ~5.1 |
| N#Cc1ccc(Cn2cncc2CN(CCCCc2ccccc2)[C@H]2CCN(Cc3ccccc3)C2=O)cc1 | 4.6 |
| N#Cc1ccc(Cn2cncc2CN(CCCc2ccccc2)[C@H]2CCN(Cc3cccc(Cl)c3)C2=O)cc1 | 6.5 |
| N#Cc1ccc(Cn2cncc2CCN[C@H]2CCN(Cc3ccccc3)C2=O)cc1 | 7.4 |
| N#Cc1ccc(Cn2cncc2CN[C@H]2CCN(C(=O)c3ccc(Cl)cc3)C2)cc1 | 19 |
| N#Cc1ccc(Cn2cncc2CN[C@@H]2CCN(Cc3ccccc3)C2=O)cc1 | 46 |
| N#Cc1ccc(Cn2cncc2CCN[C@@H]2CCN(c3ccccc3)C2=O)cc1 | 16 |
| N#Cc1ccc(Cn2cncc2CN(CCN2CCNCC2)[C@H]2CCN(Cc3cccc(Cl)c3)C2=O)cc1 | > 50 |
| N#Cc1ccc(Cn2cncc2CN[C@H]2CCN(c3ccncc3)C2=O)cc1 | > 20 |
| Cc1ncccc1C(=O)N1CC[C@H](NCc2cncn2Cc2ccc(C#N)cc2)C1 | > 50 |
| N#Cc1ccc(Cn2cncc2CN[C@H]2CCN(C(=O)c3cccnc3N)C2)cc1 | > 50 |
| N#Cc1ccc(Cn2cncc2CN(CCCN)[C@H]2CCN(Cc3cccc(Cl)c3)C2=O)cc1 | > 50 |

| Compound | IC50 [µM] |
| --- | --- |
| N#Cc1ccc(Cn2cncc2CN[C@H]2CCN(C(=O)c3cncc(Br)c3)C2)cc1 | 41 |
| N#Cc1ccc(Cn2cncc2CN[C@H]2CCN(Cc3ccccc3Cl)C2=O)cc1 | 11 |
| N#Cc1ccc(Cn2cncc2CCN[C@H]2CCN(CCc3ccccc3)C2=O)cc1 | 2.8 |
| N#Cc1ccc(Cn2cncc2CN[C@H]2CCN(C(=O)c3cccnc3)C2)cc1 | > 50 |
| CSc1ncccc1C(=O)N1CC[C@H](NCc2cncn2Cc2ccc(C#N)cc2)C1 | 28 |
| N#Cc1ccc(Cn2cncc2CN[C@@H]2CCN(CCc3ccccc3)C2=O)cc1 | 31 |
| N#Cc1ccc(Cn2cncc2CN[C@H]2CCN(C(=O)c3ccc[nH]c3=O)C2)cc1 | > 50 |
| N#Cc1ccc(Cn2cncc2CN[C@H]2CCN(c3ccc(Cl)cc3)C2=O)cc1 | 11 |
| N#Cc1ccc(Cn2cncc2CCN[C@@H]2CCN(Cc3ccccc3)C2=O)cc1 | 11 |
| N#Cc1ccc(Cn2cncc2CN[C@H]2CCN(CCc3ccccc3)C2=O)cc1 | 48 |
| COc1ncccc1C(=O)N1CC[C@H](NCc2cncn2Cc2ccc(C#N)cc2)C1 | > 50 |
| N#Cc1ccc(Cn2cncc2CN[C@H]2CCN(c3cccnc3)C2=O)cc1 | > 20 |
| CC(C)(C)OC(=O)NCCCN(Cc1cncn1Cc1ccc(C#N)cc1)[C@H]1CCN(Cc2ccccc2)C1=O | 3.6 |
| CC(C)(C)OC(=O)NCCCN(Cc1cncn1Cc1ccc(C#N)cc1)[C@H]1CCN(Cc2cccc(Cl)c2)C1=O | 2.7 |
| N#Cc1ccc(Cn2cncc2CN[C@H]2CCN(C(=O)c3cccnc3S)C2)cc1 | > 50 |
| N#Cc1ccc(Cn2cncc2CCN[C@@H]2CCN(CCc3ccccc3)C2=O)cc1 | 1.5 |
| N#Cc1ccc(Cn2cncc2CN[C@@H]2CCN(c3ccccc3)C2=O)cc1 | 41 |
| N#Cc1ccc(Cn2cncc2CN[C@H]2CCN(C(=O)c3ccccc3)C2)cc1 | 24 |
| N#Cc1ccc(Cn2cncc2CN[C@H]2CCN(C(=O)c3cccc4ccccc34)C2)cc1 | 0.88 |
| N#Cc1ccc(Cn2cncc2CN[C@H]2CCN(C(=O)c3cccc(Cl)c3)C2)cc1 | 11 |
| N#Cc1ccc(Cn2cncc2CN(CCc2ccccc2)[C@H]2CCN(Cc3ccccc3)C2=O)cc1 | 15 |
| N#Cc1ccc(Cn2cncc2CN[C@H]2CCN(c3ccccn3)C2=O)cc1 | 36 |
| N#Cc1ccc(Cn2cncc2CN(Cc2cccnc2)[C@H]2CCN(Cc3ccccc3)C2=O)cc1 | > 50 |
| N#Cc1ccc(Cn2cncc2CN[C@H]2CCN(c3cccc(Cl)c3)C2=O)cc1 | 6.5 |

Biological target: Protein farnesyltransferase (Homo sapiens, UniProt P49354+P49356)
Assay: In vitro inhibition of farnesyl transferase using purified recombinant human enzyme
Type: protein-complex assay
In short: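 Purified recombinant human FTase with [1-³H]FPP and a recombinant protein substrate carrying the K-Ras C-terminus (CVIM). Labeled farnesyl incorporation measured by acid precipitation of total protein and scintillation counting. Final methanol or DMSO 0.5 vol %. Mostly run at least twice; SD given for n≥3.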

| Compound | IC50 [µM] |
| --- | --- |
| N#Cc1ccc(Cn2cncc2CN[C@H]2CCN(C(=O)c3ccccc3Cl)C2)cc1 | 0.065 |
| N#Cc1ccc(Cn2cncc2CN[C@H]2CCN(Cc3ccc(Cl)cc3)C2=O)cc1 | 0.025 |
| N#Cc1ccc(Cn2cncc2CN[C@H]2CCN(c3ccccc3)C2=O)cc1 | 0.074 |
| N#Cc1ccc(Cn2cncc2CN[C@H]2CCN(c3ccccc3Cl)C2=O)cc1 | 0.0015 |
| N#Cc1ccc(Cn2cncc2CN(Cc2ccccc2)[C@H]2CCN(Cc3ccccc3)C2=O)cc1 | 0.067 |
| N#Cc1ccc(Cn2cncc2CCN[C@H]2CCN(c3ccccc3)C2=O)cc1 | 0.28 |
| CCSc1ncccc1C(=O)N1CC[C@H](NCc2cncn2Cc2ccc(C#N)cc2)C1 | 0.0048 |
| N#Cc1ccc(Cn2cncc2CN(CCCCc2ccccc2)[C@H]2CCN(Cc3ccccc3)C2=O)cc1 | 0.042 |
| N#Cc1ccc(Cn2cncc2CCN[C@H]2CCN(Cc3ccccc3)C2=O)cc1 | 0.27 |
| N#Cc1ccc(Cn2cncc2CN[C@H]2CCN(C(=O)c3ccc(Cl)cc3)C2)cc1 | 0.089 |
| N#Cc1ccc(Cn2cncc2CCN[C@@H]2CCN(c3ccccc3)C2=O)cc1 | 0.12 |
| N#Cc1ccc(Cn2cncc2CN[C@H]2CCN(c3ccncc3)C2=O)cc1 | 0.043 |
| Cc1ncccc1C(=O)N1CC[C@H](NCc2cncn2Cc2ccc(C#N)cc2)C1 | 0.1 |
| N#Cc1ccc(Cn2cncc2CN[C@H]2CCN(C(=O)c3cccnc3N)C2)cc1 | 0.98 |
| N#Cc1ccc(Cn2cncc2CN(CCCN)[C@H]2CCN(Cc3cccc(Cl)c3)C2=O)cc1 | 0.0075 |
| N#Cc1ccc(Cn2cncc2CN[C@H]2CCN(C(=O)c3cncc(Br)c3)C2)cc1 | 0.043 |
| N#Cc1ccc(Cn2cncc2CN[C@H]2CCN(Cc3ccccc3Cl)C2=O)cc1 | 0.0052 |
| CCCN(Cc1cncn1Cc1ccc(C#N)cc1)[C@H]1CCN(Cc2ccccc2)C1=O | 0.059 |
| N#Cc1ccc(Cn2cncc2CCN[C@H]2CCN(CCc3ccccc3)C2=O)cc1 | 0.24 |

| Compound | IC50 [µM] |
| --- | --- |
| N#Cc1ccc(Cn2cncc2CN[C@H]2CCN(C(=O)c3cccnc3)C2)cc1 | 2 |
| N#Cc1ccc(Cn2cncc2CN[C@@H]2CCN(CCc3ccccc3)C2=O)cc1 | 0.25 |
| N#Cc1ccc(Cn2cncc2CN[C@H]2CCN(C(=O)c3ccc[nH]c3=O)C2)cc1 | 6.8 |
| N#Cc1ccc(Cn2cncc2CN[C@H]2CCN(c3ccc(Cl)cc3)C2=O)cc1 | 0.021 |
| N#Cc1ccc(Cn2cncc2CCN[C@@H]2CCN(Cc3ccccc3)C2=O)cc1 | 0.25 |
| N#Cc1ccc(Cn2cncc2CN[C@H]2CCN(CCc3ccccc3)C2=O)cc1 | 0.23 |
| COc1ncccc1C(=O)N1CC[C@H](NCc2cncn2Cc2ccc(C#N)cc2)C1 | 0.15 |
| N#Cc1ccc(Cn2cncc2CN[C@H]2CCN(c3cccnc3)C2=O)cc1 | 0.085 |
| CC(C)(C)OC(=O)NCCCN(Cc1cncn1Cc1ccc(C#N)cc1)[C@H]1CCN(Cc2cccc(Cl)c2)C1=O | 0.0013 |
| N#Cc1ccc(Cn2cncc2CN[C@H]2CCN(C(=O)c3cccnc3S)C2)cc1 | 2.9 |
| N#Cc1ccc(Cn2cncc2CCN[C@@H]2CCN(CCc3ccccc3)C2=O)cc1 | 0.38 |
| N#Cc1ccc(Cn2cncc2CN[C@@H]2CCN(c3ccccc3)C2=O)cc1 | 0.2 |
| N#Cc1ccc(Cn2cncc2CN[C@H]2CCN(C(=O)c3ccccc3)C2)cc1 | 0.11 |
| N#Cc1ccc(Cn2cncc2CN[C@H]2CCN(C(=O)c3cccc4ccccc34)C2)cc1 | 0.011 |
| N#Cc1ccc(Cn2cncc2CN[C@H]2CCN(C(=O)c3cccc(Cl)c3)C2)cc1 | 0.027 |
| N#Cc1ccc(Cn2cncc2CN(CCc2ccccc2)[C@H]2CCN(Cc3ccccc3)C2=O)cc1 | 0.051 |
| N#Cc1ccc(Cn2cncc2CN[C@H]2CCN(c3ccccn3)C2=O)cc1 | 0.37 |
| N#Cc1ccc(Cn2cncc2CN[C@H]2CCN(c3cccc(Cl)c3)C2=O)cc1 | 0.0084 |
